# ChEMBL document CHEMBL1212693, “Dorsomorphin inhibits BMP signals required for embryogenesis and iron metabolism” (Nat Chem Biol, 2008)
# The source made the active and inactive calls. The calls are words filed in the database; no cut-off is given here.
# Legend:
# Hep 3B2 = assay: Inhibition of BMPR1-mediated Id1 mRNA expression in IL6-stimulated human Hep3B cells at 10 uM treated 30 mins before IL6 challenge measured after 6 hrs by qRT-PCR analysis; type: cell-based
# Summary of the method: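 Hep3B cells were grown in α-MEM with 10% FBS, then incubated 6 h in α-MEM with 1% fetal calf serum, with or without dorsomorphin and human IL-6 (100 ng ml−1). RNA was Trizol-extracted. Id1 mRNA was measured by qRT-PCR, normalized to 18S rRNA or β-actin mRNA. Triplicate measurements, mean ± s.d.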
# Mus musculus [1] = assay: Inhibition of iron-dextran conjugate-induced Smad-5 phosphorylation in C57BL/6 mouse at 23 ug/g, iv after 1 hr; type: functional, organism-based
# Mus musculus [2] = assay: Inhibition of iron-dextran conjugate-induced hepcidin mRNA expression in C57BL/6 mouse at 10 mg/kg, iv after 6 hrs by qRT-PCR analysis; type: functional, organism-based; parameters: dose 10 mg/kg
# Mus musculus [3] = assay: Increase in serum iron concentration in C57BL/6 mouse at 10 mg/kg, iv after 24 hrs; type: functional
# Mus musculus [4] = species: Mus musculus; assay: Inhibition of BMPR1-mediated Smad-8 phosphorylation in BMP2-stimulated mouse PASMC at 4 uM treated 30 mins before BMP2 challenge measured after 30 mins by immunoblot analysis
# Summary of the method: (§1)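 Wild-type mouse PASMCs were kept in RPMI with 0.5% FCS for 24 h. They were preincubated with compound or vehicle for 30 min, then stimulated for 30 min with recombinant BMP2, BMP4, BMP6 or BMP7 at 10 ng ml−1. Lysates in SDS buffer were immunoblotted with anti-phospho-SMAD1/5/8. Total SMAD1 and α-tubulin served as loading controls, and bands were quantified by phosphorimager.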
# Mus musculus [5] = species: Mus musculus; assay: Inhibition of BMPR1-mediated Smad-5 phosphorylation in BMP6-stimulated mouse PASMC at 4 uM treated 30 mins before BMP6 challenge measured after 30 mins by immunoblot analysis; summary of the method: as §1
# Mus musculus [6] = species: Mus musculus; assay: Inhibition of BMPR1-mediated Smad-8 phosphorylation in BMP6-stimulated mouse PASMC at 4 uM treated 30 mins before BMP6 challenge measured after 30 mins by immunoblot analysis; summary of the method: as §1
# Mus musculus [7] = species: Mus musculus; assay: Inhibition of BMPR1-mediated Smad-8 phosphorylation in BMP4-stimulated mouse BMPR2 deficient PASMC at 4 uM treated 30 mins before BMP4 measured after 30 mins by immunoblot analysis
# Mus musculus [8] = species: Mus musculus; assay: Inhibition of BMPR1-mediated Smad-1 phosphorylation in BMP7-stimulated mouse BMPR2 deficient PASMC at 4 uM treated 30 mins before BMP7 challenge measured after 30 mins by immunoblot analysis
# Summary of the method: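 PASMCs (wild-type or BMPR-II–deficient) were kept 24 h in RPMI with 0.5% FCS, preincubated 30 min with compound or vehicle, then stimulated 30 min with recombinant BMP (10 ng ml−1). Extracts in SDS-lysis buffer were immunoblotted for phospho-SMAD1/5/8, with total SMAD1 and α-tubulin as loading controls. Bands were quantitated by phosphorimager.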
# Mus musculus [9] = species: Mus musculus; assay: Inhibition of BMPR1-mediated Smad-5 phosphorylation in BMP7-stimulated mouse BMPR2 deficient PASMC at 4 uM treated 30 mins before BMP7 challenge measured after 30 mins by immunoblot analysis
# Mus musculus [10] = species: Mus musculus; assay: Inhibition of ALK2-mediated Smad-1 phosphorylation in BMPR2 deficient mouse PASMC at 10 uM by immunoblot analysis
# Summary of the method: (§2)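 BMPR-II–deficient mouse PASMCs (RPMI, 10% FBS) transiently transfected with constitutively active ALK2, ALK3 or ALK6 cDNA, or plasmid-only control. Incubated with or without compound (10 µM). Extracts lysed in SDS buffer, run on SDS-PAGE and immunoblotted for phospho-SMAD1/5/8; quantitated by phosphorimager.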
# Mus musculus [11] = species: Mus musculus; assay: Inhibition of ALK2-mediated Smad-8 phosphorylation in BMPR2 deficient mouse PASMC at 10 uM by immunoblot analysis; summary of the method: as §2
# Mus musculus [12] = species: Mus musculus; assay: Inhibition of ALK3-mediated Smad-8 phosphorylation in BMPR2 deficient mouse PASMC at 10 uM by immunoblot analysis; summary of the method: as §2
# Mus musculus [13] = species: Mus musculus; assay: Inhibition of ALK6-mediated Smad-1 phosphorylation in BMPR2 deficient mouse PASMC at 10 uM by immunoblot analysis; summary of the method: as §2
# Mus musculus [14] = species: Mus musculus; assay: Inhibition of ALK2-mediated Id1 promoter activity in BMPR2 deficient mouse PASMC at 10 uM by immunoblot analysis
# Summary of the method: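 BMPR-II–deficient mouse PASMCs at 50% confluence co-transfected with Id1 promoter firefly luciferase (BRE-Luc, 0.3 µg), caALK2, caALK3 or caALK6 (0.6 µg), and pRL-TK Renilla (0.2 µg). Compound (4–10 µM) or vehicle added 1 h after transfection. Activity read as firefly/Renilla ratio by dual luciferase assay; n = 3, mean ± s.d.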
# Danio rerio [15] = species: Danio rerio; assay: Inhibition of BMPR1 in zebrafish assessed as severity of embryonic axis dorsalization at 10 uM treated at 2 to 6 hrs post-fertilization measured at 48 hrs; parameters: scale not given: the % may be the effect or the level left
# Danio rerio [16] = species: Danio rerio; assay: Inhibition of BMPR1 in zebrafish assessed as penetrance of moderate embryonic axis dorsalization at 10 uM treated at 2 to 8 hrs post-fertilization measured at 48 hrs; parameters: scale not given: the % may be the effect or the level left
# Summary of the method: (§3)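 Compound added at the stated times and concentrations. Gross morphology scored visually at up to 48 h.p.f. for dorsalization of the embryonic axis.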
# Danio rerio [17] = species: Danio rerio; assay: Inhibition of BMPR1 in zebrafish assessed as penetrance of moderate embryonic axis dorsalization at 10 uM treated at 6 to 8 hrs post-fertilization measured at 48 hrs; parameters: scale not given: the % may be the effect or the level left; summary of the method: as §3
# Danio rerio [18] = species: Danio rerio; assay: Inhibition of BMPR1 in zebrafish assessed as penetrance of mild embryonic axis dorsalization at 7.5 uM treated at 3 hrs post-fertilization measured at 48 hrs; parameters: scale not given: the % may be the effect or the level left; summary of the method: as §3
# Danio rerio [19] = species: Danio rerio; assay: Inhibition of BMPR1 in zebrafish assessed as penetrance of mild embryonic axis dorsalization at 10 uM treated at 3 hrs post-fertilization measured at 48 hrs; parameters: scale not given: the % may be the effect or the level left; summary of the method: as §3
# Danio rerio [20] = species: Danio rerio; assay: Toxicity in zebrafish assessed as mortality at 0.2 to 10 uM; type: organism-based; conditions: in vivo
# Danio rerio [21] = species: Danio rerio; assay: Inhibition of BMPR1 in zebrafish assessed as decrease in eve1 expression at 10 uM treated at 18-somite stage measured at 48 hrs
# Danio rerio [22] = species: Danio rerio; assay: Inhibition of BMPR1 in zebrafish assessed as increase in pax2a expression at 10 uM treated at 12 hrs post-fertilization measured at 48 hrs
# Danio rerio [23] = species: Danio rerio; assay: Inhibition of BMPR1 in zebrafish assessed as penetrance of mild embryonic axis dorsalization at 10 uM treated continuously from 4 hrs post-fertilization measured after 48 hrs; parameters: scale not given: the % may be the effect or the level left; summary of the method: as §3
# Danio rerio [24] = species: Danio rerio; assay: Inhibition of BMPR1 in zebrafish assessed as penetrance of normal embryonic axis dorsalization at 10 uM treated continuously from 4 hrs post-fertilization measured after 48 hrs; parameters: scale not given: the % may be the effect or the level left
# Danio rerio [25] = species: Danio rerio; assay: Inhibition of BMPR1 in zebrafish assessed as penetrance of moderate embryonic axis dorsalization at 10 uM treated continuously from 6 hrs post-fertilization measured at 48 hrs; parameters: scale not given: the % may be the effect or the level left; summary of the method: as §3
# Danio rerio [26] = species: Danio rerio; assay: Inhibition of BMPR1 in zebrafish assessed as penetrance of normal embryonic axis dorsalization at 10 uM treated continuously from 8 hrs post-fertilization measured at 48 hrs; parameters: scale not given: the % may be the effect or the level left
# Danio rerio [27] = species: Danio rerio; assay: Inhibition of BMPR1 in zebrafish assessed as penetrance of mild embryonic axis dorsalization at 10 uM treated continuously from 8 hrs post-fertilization measured at 48 hrs; parameters: scale not given: the % may be the effect or the level left; summary of the method: as §3
compound,measurement,setting,value
c1cc(-c2cnn3cc(-c4ccc(OCCN5CCCCC5)cc4)cnc23)ccn1 [DORSOMORPHIN],inhibition,Hep 3B2,Active
same,inhibition,Mus musculus [1],Active
same,inhibition,Mus musculus [2],Active
same,Activity,Mus musculus [3],60%
same,inhibition,Mus musculus [4],Active
same,inhibition,Mus musculus [5],Active
same,inhibition,Mus musculus [6],Active
same,inhibition,Mus musculus [7],Active
same,inhibition,Mus musculus [8],Active
same,inhibition,Mus musculus [9],Active
same,inhibition,Mus musculus [10],Active
same,inhibition,Mus musculus [11],Active
same,inhibition,Mus musculus [12],Active
same,inhibition,Mus musculus [13],Active
same,inhibition,Mus musculus [14],Dose-dependent effect
same,Activity,Danio rerio [15],39%
same,Activity,Danio rerio [16],0%
same,Activity,Danio rerio [17],5%
same,Activity,Danio rerio [18],58%
same,Activity,Danio rerio [19],3%
same,Activity,Danio rerio [20],Non-toxic
same,inhibition,Danio rerio [21],Active
same,Activity,Danio rerio [22],Active
same,Activity,Danio rerio [23],0%
same,Activity,Danio rerio [24],0%
same,Activity,Danio rerio [25],78%
same,Activity,Danio rerio [26],15%
same,Activity,Danio rerio [27],85%
